One data set relates to Cryptococcus neoformans. As to the kind of experiment: Antifungal activity against Cryptococcus neoformans 1 after 24 to 72 hrs by disk diffusion method. It counts as functional. The method in brief: (§1)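 Yeasts grown on yeast extract 10 g, peptone 20 g and glucose 15 g per litre, pH 6.0, solidified with 1.5% agar and autoclaved 120 °C for 20 min. Cellulose-disk diffusion assay, with inhibition zone diameters recorded after 24-72 h of incubation, depending on the strain.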
A general note: Agar diffusion results depend on both activity and mobility in agar.

Another data set relates to Candida tropicalis. Kind of data set: Antifungal activity against amphotericin-resistant Candida tropicalis after 24 to 72 hrs by disk diffusion method. It counts as functional. The method in brief: as §1
A further data set has as its system Nakaseomyces glabratus. Kind of data set: Antifungal activity against Candida glabrata after 24 to 72 hrs by disk diffusion method. It counts as functional. The method in brief:
as §1

In a further data set the test system is L1210. Kind of data set: Cytotoxicity against mouse L1210 cells after 5 days by MTT assay. The format is functional. As to conditions: L1210, 120 h, read-out: LD50 (the source's name). The method in brief: (§2)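 Inhibition of tumour cells (human MDA-MB 231 clonogenic cells, human prostatic adenocarcinoma PC3 and murine leukemia L-1210) was read by Mossmann-derived MTT colorimetric method. Taxol and doxorubicin were run as references.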
(In general: Tetrazolium assays rely on reduction of a dye to a coloured formazan, in cell work by metabolically active cells.)

In the next data set the test system is PC-3. As to the kind of experiment: Cytotoxicity against human PC-3 cells after 5 days by MTT assay. It counts as functional. The following applies: PC-3, 120 h, read-out: LD50 (the source's name). The method in brief: as §2
In the next data set the test system is MDA-MB-231. As to the kind of experiment: Cytotoxicity against human MDA-MB-231 cells after 5 days by MTT assay. It counts as functional. As to conditions: MDA-MB-231, 120 h, read-out: LD50 (the source's name). The method in brief: as §2
For a further data set, the system named is Pseudomonas aeruginosa. Kind of data set: Antibacterial activity against Pseudomonas aeruginosa after 24 to 72 hrs by disk diffusion method. The format is functional. The method in brief: (§3)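 Paper-disk diffusion on agar plates. Cellulose disks carry crude EtOAc extract of the fungal culture filtrate; the extract is dried, then redissolved in 3 mL EtOAc. Inhibition zone diameters are read after 24-72 h of incubation, with the time depending on the target organism.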

The test system of data set [1] is Staphylococcus aureus. Kind of data set: Antibacterial activity against Staphylococcus aureus after 24 to 72 hrs by disk diffusion method. It counts as functional. The method in brief: as §3
For the next data set, the system named is Escherichia coli. As to the kind of experiment: Antibacterial activity against Escherichia coli after 24 to 72 hrs by disk diffusion method. It counts as functional. The method in brief:
as §3

The test system of data set [2] is Staphylococcus aureus. As to the kind of experiment: Antibacterial activity against penicillin-resistant Staphylococcus aureus after 24 to 72 hrs by disk diffusion method. The format is functional. The method in brief: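 Cellulose-disk agar diffusion; growth medium includes soya phytone 5 g and NaCl 5 g per litre distilled water, pH 7.2, with 1.5% agar, autoclaved 120 °C for 20 min. Inhibition zone diameters read after 24-72 h of incubation, depending on the target organism.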

For the next data set, the system named is Enterococcus faecalis. As to the kind of experiment: Antibacterial activity against Streptococcus faecalis after 24 to 72 hrs by disk diffusion method. It counts as functional. The method in brief: as §3
Data set [3] can be described thus: Cytotoxicity against human MRC5 cells after 5 days by MTT assay. The format is cell-based. The following applies: read-out: LD50. The method in brief: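 Human lung fibroblast MRC5 (nontumor) line in 96-well plates; modified Mossmann MTT colorimetric micromethod; compound tested up to a maximal concentration of 100 µg/mL.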

In brackets after ≈: the same amount, converted by molar mass. Where only a bound is given, the exact number is not on record here.

As to `C[C@@H]1[C@H](O)[C@@H](C)/C=C/C=C/C=C/C=C/C=C/C=C/C=C/[C@H](O[C@@H]2O[C@H](C)[C@@H](O)[C@H](N)[C@@H]2O)C[C@@H]2O[C@](O)(C[C@@H](O)C[C@@H](O)[C@H](O)CC[C@@H](O)C[C@@H](O)CC(=O)O[C@H]1C)C[C@H](O)[C@H]2C(=O)O` [AMPHOTERICIN B], the minimal inhibitory concentration (MIC) in the data set with Cryptococcus neoformans was 140 µg/mL (≈ 152 µM); against Candida tropicalis, over 560 µg/mL; against Nakaseomyces glabratus it was 140 µg/mL (≈ 152 µM).
Take `COc1cccc2c1C(=O)c1c(O)c3c(c(O)c1C2=O)C[C@@](O)(C(=O)CO)C[C@@H]3O[C@H]1C[C@H](N)[C@H](O)[C@H](C)O1` [DOXORUBICIN]: the values for the CC50 in the data set with L1210, in the data set with PC-3 and in the data set on MDA-MB-231 were 0.02 µg/mL (≈ 0.0368 µM), 0.19 µg/mL (≈ 0.35 µM) and 0.09 µg/mL (≈ 0.166 µM), respectively.
With `NC[C@H]1O[C@H](O[C@H]2[C@H](O)[C@@H](O[C@H]3O[C@H](CO)[C@@H](O)[C@H](N)[C@H]3O)[C@H](N)C[C@@H]2N)[C@H](O)[C@@H](O)[C@@H]1O` [KANAMYCIN], the MIC came to 140 µg/mL (≈ 289 µM) with Pseudomonas aeruginosa; 140 µg/mL (≈ 289 µM) in the data set with Staphylococcus aureus [1]; 28 µg/mL (≈ 57.8 µM) in the data set with Escherichia coli; 14 µg/mL (≈ 28.9 µM) with Staphylococcus aureus [2]; 560 µg/mL (≈ 1160 µM) in the data set on Enterococcus faecalis.
`CC(=O)N1CCN(c2ccc(OCC3COC(Cn4ccnc4)(c4ccc(Cl)cc4Cl)O3)cc2)CC1` (configuration not stated) [KETOCONAZOLE]: the results for the minimum inhibitory concentration (MIC) against Cryptococcus neoformans, against Candida tropicalis and with Nakaseomyces glabratus were 56 µg/mL (≈ 105 µM), 140 µg/mL (≈ 263 µM) and 14 µg/mL (≈ 26.3 µM), respectively.
Consider `C=C1OC(=O)[C@]2(C1=O)[C@H](C)C=CC(=O)[C@H]2O` [MYCOSPORULONE], for which the minimal inhibitory concentration (MIC) in the data set with Cryptococcus neoformans amounted to 280 µg/mL (≈ 1260 µM); against Candida tropicalis, 14 µg/mL (≈ 63 µM); against Pseudomonas aeruginosa it was 14 µg/mL (≈ 63 µM); in the data set on Staphylococcus aureus [1] it was 420 µg/mL (≈ 1890 µM); against Escherichia coli, 14 µg/mL (≈ 63 µM); in the data set on Staphylococcus aureus [2], 14 µg/mL (≈ 63 µM). The minimum inhibitory concentration (MIC) stood at 420 µg/mL (≈ 1890 µM) against Nakaseomyces glabratus and 280 µg/mL (≈ 1260 µM) in the data set on Enterococcus faecalis. The CC50 at 120 h in data set [3] is over 100 µg/mL. Also, the CC50 worked out at 0.3 µg/mL (≈ 1.35 µM) in the data set on L1210, 2.6 µg/mL (≈ 11.7 µM) in the data set with PC-3 and 7.7 µg/mL (≈ 34.7 µM) in the data set with MDA-MB-231.
With `CC(=O)O[C@H]1C(=O)[C@@]2(C)[C@H]([C@H](OC(=O)c3ccccc3)[C@]3(O)C[C@H](OC(=O)[C@H](O)[C@@H](NC(=O)c4ccccc4)c4ccccc4)C(C)=C1C3(C)C)[C@]1(OC(C)=O)CO[C@@H]1C[C@@H]2O` [PACLITAXEL], the CC50 with L1210 amounted to 0.014 µg/mL (≈ 0.0164 µM); with PC-3, 0.0027 µg/mL (≈ 0.00316 µM); with MDA-MB-231, 0.003 µg/mL (≈ 0.00351 µM).
As for `CC1(C)S[C@@H]2[C@H](NC(=O)Cc3ccccc3)C(=O)N2[C@H]1C(=O)O` [PENICILLIN G], the MIC against Pseudomonas aeruginosa amounted to 560 µg/mL (≈ 1670 µM); with Staphylococcus aureus [1], 14 µg/mL (≈ 41.9 µM); in the data set on Escherichia coli, 560 µg/mL (≈ 1670 µM); in the data set with Staphylococcus aureus [2], 560 µg/mL (≈ 1670 µM); against Enterococcus faecalis, 14 µg/mL (≈ 41.9 µM).
In the case of `CN[C@@H]1[C@H](O[C@H]2[C@H](O[C@H]3[C@H](O)[C@@H](O)[C@H](N=C(N)N)[C@@H](O)[C@@H]3N=C(N)N)O[C@@H](C)[C@]2(O)C=O)O[C@@H](CO)[C@H](O)[C@H]1O` [STREPTOMYCIN], the MIC is 140 µg/mL (≈ 241 µM) in the data set on Pseudomonas aeruginosa; 420 µg/mL (≈ 722 µM) against Staphylococcus aureus [1]; 28 µg/mL (≈ 48.1 µM) in the data set on Escherichia coli; 14 µg/mL (≈ 24.1 µM) against Staphylococcus aureus [2]; 420 µg/mL (≈ 722 µM) with Enterococcus faecalis.
NYSTATIN: the MIC in the data set on Cryptococcus neoformans amounted to 14 µg/mL; in the data set with Candida tropicalis it was 14 µg/mL; against Nakaseomyces glabratus, 28 µg/mL.

In general, MIC refers to the lowest concentration found to suppress growth. Higher therefore signals a less susceptible organism.

The record behind these values is ChEMBL document CHEMBL1144104, “Antimicrobial and antitumor activities of mycosporulone” (J Nat Prod, 1999).
